Here are results for 63 compounds from ChEMBL document CHEMBL1123516, “Substituted 1,3,4-thiadiazoles with anticonvulsant activity. 1. Hydrazines” (J Med Chem, 1986).

The subject of series [1] is Mus musculus. In words: Anticonvulsant activity tested by maximal electroshock test (MES) in mouse after 1 hr of administration. In kind it is functional. An outline of the steps:
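Male BKW mice (LACA origin), 18-22 g, dosed ip or po with compound dissolved or suspended in 2% Tween 80 in distilled water. Readout was block of hind limb tonic seizure. ED50 was derived by probit analysis using the computerized Bliss method.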
Background: The maximal electroshock test induces tonic seizures with an electrical stimulus.

In series [2] the test system is Mus musculus. Put plainly: Anticonvulsant activity tested by maximal metrazole seizure (MMS) test in mouse after 1 hr of administration. The format is functional. An outline of the steps:
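Male BKW mice, 18-22 g, dosed orally with compound in 2% Tween 80/water. Metrazol 120 mg/kg ip was given 1 h after dosing. ED50 for block of hind limb tonic seizure was derived by Bliss probit analysis.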

Series [3] in a line: Neurotoxicity by performing a rotarod test in mouse after 1 hr of administration. In kind it is toxicity, organism-based. The following applies: in vivo. An outline of the steps: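 Male BKW mice, 18-22 g, were pre-trained on a rotorod turning at 16 rpm (3 cm drum). They were dosed ip or po in 2% Tween 80/water and tested at timed intervals. TD50, the dose at which 50% fell off the rod, was derived by probit analysis.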
(In general: In the rotarod test animals must keep their balance on a rotating rod.)

Series [4] concerns Rattus norvegicus. Put plainly: Maximum percent fall in mean arterial blood pressure was evaluated by injecting 100 mg/kg perorally in DOCA hypertensive rats. The following applies: route oral. In kind it is functional.

As usually defined, the ED50 is the dose that gives a 50% effect, or the effect in half of the subjects. In general, TD50 refers to the 50% point of the dose-response relation for the toxic effect studied. High values mean lower toxicity, low ones greater toxicity.

With `NN(CCc1ccccc1)c1nnc(-c2ccccc2Cl)s1`, the results for the ED50 in series [1] and in series [2] were greater than 100 mg/kg and roughly 200 mg/kg, respectively.
Regarding `Cc1ccccc1-c1nnc(NNC(c2ccccc2)c2ccccc2)s1`, the ED50 in series [1] is greater than 200 mg/kg; in series [2] it was greater than 100 mg/kg.
`Cc1ccccc1-c1nnc(N(C)NC(c2ccccc2)c2ccccc2)s1`: the ED50 in series [1] and in series [2] was greater than 200 mg/kg each time.
As to `CNN(Cc1ccccc1)c1nnc(-c2ccccc2C)s1.Cl`, the ED50 in series [1] amounted to 109 mg/kg; in series [2], 93 mg/kg. The compound also showed a TD50 at 1 h in series [3] of 341 mg/kg.
With `Cc1ccccc1-c1nnc(NNc2ccccc2)s1`, the ED50 in series [1] and in series [2] was greater than 100 mg/kg in each case.
With `CN(N)c1nnc(-c2cccc(Oc3ccccc3)c2)s1`, the ED50 in series [1] is 100 mg/kg; in series [2], 111 mg/kg.
As to `CCCCCCOc1ccccc1-c1nnc(NNC(C)C)s1.Cl`, the ED50 in series [1] and in series [2] was greater than 100 mg/kg throughout.
For `NN(Cc1ccccc1)c1nnc(-c2ccccc2Cl)s1`, the values for the ED50 in series [1] and in series [2] were 186 mg/kg and 143 mg/kg, respectively.
Turning to `Cc1ccccc1-c1nnc(NN(C)C(C)C)s1`, the median effective dose (ED50) in series [1] is 140 mg/kg; in series [2], greater than 100 mg/kg.
Regarding `CN(NC1CCCC1)c1nnc(-c2ccccc2Cl)s1.Cl`, the ED50 in series [1] is 106 mg/kg; in series [2], greater than 100 mg/kg.
As for `CCCCCCOc1ccccc1-c1nnc(NNC2CCCC2)s1.Cl`, the 50% effective dose (ED50) in series [1] and in series [2] was greater than 100 mg/kg each time.
As to `CNN(c1nnc(-c2ccccc2Cl)s1)C(C)C`, the ED50 in series [1] and in series [2] was greater than 100 mg/kg each time.
For `CNN(Cc1ccccc1)c1nnc(-c2ccccc2Cl)s1.Cl`, the 50% effective dose (ED50) in series [1] and in series [2] was greater than 100 mg/kg each time.
Turning to `CC(C)N(N)c1nnc(-c2ccccc2-c2ccccc2)s1`, the ED50 in series [1] and in series [2] was greater than 100 mg/kg in each case.
Turning to `CCCCCCOc1ccccc1-c1nnc(N(C)N)s1.Cl`, the figures for the 50% effective dose (ED50) in series [1] and in series [2] were 26 mg/kg and 27 mg/kg, respectively. For the same compound, the TD50 at 1 h in series [3] is roughly 160 mg/kg.
As to `Cc1ccccc1-c1nnc(N(C)NC(C)C)s1.Cl`, the ED50 stood at 35 mg/kg in series [1] and 38 mg/kg in series [2].
For `CC(C)NN(C)c1nnc(-c2ccccc2-c2ccccc2)s1.Cl` the same measures were 55 mg/kg and 66 mg/kg.
Take `Cl.NN(c1nnc(-c2ccccc2Cl)s1)C1CCCCC1`: the ED50 in series [1] and in series [2] was greater than 100 mg/kg in each case.
In the case of `Clc1ccccc1-c1nnc(NNC2CCCC2)s1`, the ED50 in series [1] and in series [2] was greater than 100 mg/kg in each case.
Regarding `CCCCN(N)c1nnc(-c2ccccc2C)s1.Cl`, the ED50 in series [1] amounted to 119 mg/kg; in series [2], 60 mg/kg.
With `CN(N)c1nnc(CCc2ccccc2)s1.Cl`, the values for the ED50 in series [1] and in series [2] were 51 mg/kg and 49 mg/kg, respectively. The compound also gave a TD50 at 1 h in series [3] of 317 mg/kg.
For `CN(C)N(C)c1nnc(-c2ccccc2Cl)s1.Cl`, the 50% effective dose (ED50) in series [1] was 53 mg/kg; in series [2], greater than 100 mg/kg. Also, the TD50 at 1 h in series [3] was found to be 347 mg/kg.
With `CCCCCCOc1ccccc1-c1nnc(NNc2ccccc2)s1.Cl`, the 50% effective dose (ED50) in series [1] and in series [2] was greater than 100 mg/kg in each case.
Regarding `CN(N)c1nnc(-c2ccccc2Sc2ccccc2)s1.Cl`, the ED50 in series [1] stood at 43 mg/kg; in series [2], 27 mg/kg.
For the compound `CC(C)NNc1nnc(-c2ccccc2Cl)s1`, the ED50 in series [1] and in series [2] was 50 mg/kg in each case. The TD50 at 1 h in series [3] is 200 mg/kg.
For `Cl.c1ccc(NNc2nnc(-c3ccccc3-c3ccccc3)s2)cc1`, the ED50 in series [1] and in series [2] was greater than 100 mg/kg each time.
`Cc1ccccc1-c1nnc(NN)s1.Cl`: the median effective dose (ED50) was greater than 100 mg/kg in series [1] and 30 mg/kg in series [2]. The compound further came in with a TD50 at 1 h in series [3] of 55 mg/kg. Moreover, in series [4], the “Decrease in blood pressure” value is recorded as 63%.
For `CCNN(Cc1ccccc1)c1nnc(-c2ccccc2C)s1.Cl`, the ED50 in series [1] and in series [2] was greater than 100 mg/kg in each case.
With `Cc1ccccc1-c1nnc(N(C)N)s1.Cl`, the ED50 in series [1] amounted to 75 mg/kg; in series [2], 41 mg/kg. In series [3], this compound registered a TD50 at 1 h of 108 mg/kg. In series [4], the “Decrease in blood pressure” value was 29%.
In the case of `Cl.NNc1nnc(-c2ccc(-c3ccccc3)cc2)s1`, in series [1], the ED50 is greater than 200 mg/kg.
Take `CNN(C)c1nnc(-c2ccccc2Cl)s1`: the ED50 came out at 43 mg/kg in series [1] and 25 mg/kg in series [2]. This compound also returned a TD50 at 1 h in series [3] of 106 mg/kg.
As for `Cc1ccccc1-c1nnc(N(N)c2ccccc2)s1`, the median effective dose (ED50) in series [1] and in series [2] was greater than 100 mg/kg throughout. In series [3], this compound had a TD50 at 1 h greater than 400 mg/kg.
As to `Cc1ccccc1-c1nnc(NNC2CCCC2)s1.Cl`, the ED50 in series [1] and in series [2] was greater than 100 mg/kg throughout.
In the case of `CN(Nc1ccccc1)c1nnc(-c2ccccc2Cl)s1`, the ED50 in series [1] and in series [2] was greater than 100 mg/kg each time.
`CC(C)N(N)c1nnc(-c2ccccc2Cl)s1`: the ED50 in series [1] was 54 mg/kg; in series [2], greater than 100 mg/kg. The compound further gave a TD50 at 1 h in series [3] greater than 800 mg/kg.
As to `Cc1ccccc1-c1nnc(NNC(C)C)s1`, the ED50 worked out at 83 mg/kg in series [1] and 54 mg/kg in series [2]. The TD50 at 1 h in series [3] came out at 449 mg/kg.
Regarding `Cc1ccccc1-c1nnc(N(C)N(C)C)s1`, the ED50 in series [1] was 25 mg/kg; in series [2], 68 mg/kg. The TD50 at 1 h in series [3] came to 167 mg/kg.
For `NN(c1ccccc1)c1nnc(-c2ccccc2-c2ccccc2)s1`, the ED50 in series [1] and in series [2] was greater than 100 mg/kg each time.
`Cl.Clc1ccccc1-c1nnc(NNCc2ccccc2)s1`: the ED50 in series [1] and in series [2] was greater than 100 mg/kg throughout.
Take `Cc1ccccc1-c1nnc(N(C)NC2CCCC2)s1.Cl`: the ED50 in series [1] is 110 mg/kg; in series [2], 81 mg/kg.
For `CN(N)c1nnc(-c2ccccc2Cc2ccccc2)s1.Cl` the same measures were 50 mg/kg and 54 mg/kg.
With `Cc1ccccc1-c1nnc(NN(C)C)s1.Cl`, the ED50 in series [1] is 60 mg/kg; in series [2], greater than 100 mg/kg. In series [3], the TD50 at 1 h was greater than 250 mg/kg.
Take `Cl.NNc1nnc(-c2ccccc2Cl)s1`: the 50% effective dose (ED50) in series [1] came to 70 mg/kg; in series [2], 25 mg/kg. The same compound had a TD50 at 1 h in series [3] greater than 568 mg/kg. Also, in series [4], the “Decrease in blood pressure” value is 21%.
For the compound `CNN(C)c1nnc(-c2ccccc2-c2ccccc2)s1.Cl`, the ED50 is roughly 100 mg/kg in series [1] and greater than 100 mg/kg in series [2].
For the compound `CCCCCCOc1ccccc1-c1nnc(N(C)NC(C)C)s1.Cl`, the values for the median effective dose (ED50) in series [1] and in series [2] were 97 mg/kg and 56 mg/kg, respectively.
For `CCCCCCOc1ccccc1-c1nnc(N(C)NC)s1.Cl` the same measures were less than 250 mg/kg and 39 mg/kg.
Consider `CC(C)NNc1nnc(-c2ccccc2-c2ccccc2)s1`, for which the results for the ED50 in series [1] and in series [2] were 35 mg/kg and 44 mg/kg, respectively.
Consider `CN(N)c1nnc(-c2ccc(-c3ccccc3)cc2)s1`, for which the ED50 in series [1] was greater than 200 mg/kg.
With `CN(N)c1nnc(-c2ccccc2Cl)s1.Cl`, the ED50 in series [1] is 20 mg/kg; in series [2] it was 41 mg/kg. In series [3], this compound came in with a TD50 at 1 h of 136 mg/kg.
For `CNNc1nnc(-c2ccccc2C)s1`, the ED50 in series [1] and in series [2] was greater than 100 mg/kg throughout.
`Cc1ccccc1-c1nnc(N(N)C(C)C)s1.Cl`: the ED50 was determined as 54 mg/kg in series [1] and 49 mg/kg in series [2].
In the case of `CC(C)NN(C)c1nnc(-c2ccccc2Cl)s1.Cl`, the ED50 in series [1] came out at 16 mg/kg; in series [2], 30 mg/kg. The compound also returned a TD50 at 1 h in series [3] of 71 mg/kg.
For `Cc1ccccc1-c1nnc(N(N)Cc2ccccc2)s1` the same measures were 27 mg/kg, 44 mg/kg and greater than 200 mg/kg.
For `Cc1ccccc1-c1nnc(N(Cc2ccccc2)N(C)C)s1.Cl`, the values for the ED50 in series [1] and in series [2] were greater than 200 mg/kg and greater than 100 mg/kg, respectively.
For `NN(c1ccccc1)c1nnc(-c2ccccc2Cl)s1` the same measures were greater than 100 mg/kg and greater than 100 mg/kg.
For `CNN(c1nnc(-c2ccccc2C)s1)C(C)C.Cl` the same measures were greater than 100 mg/kg and greater than 100 mg/kg.
Turning to `CN(N)c1nnc(Cc2ccccc2)s1.Cl`, the ED50 in series [1] turned out to be 11 mg/kg; in series [2], 25 mg/kg. Besides, the TD50 at 1 h in series [3] was 280 mg/kg.
In the case of `CN(N)c1nnc(-c2ccccc2Oc2ccccc2)s1.Cl`, the ED50 in series [1] and in series [2] was 33 mg/kg in each case. Also, the TD50 at 1 h in series [3] is less than 400 mg/kg.
In the case of `CC(C)N(c1nnc(-c2ccccc2Cl)s1)N(C)C.Cl`, the ED50 in series [1] was 116 mg/kg; in series [2] it was greater than 200 mg/kg.
As to `CNN(C)c1nnc(-c2ccccc2C)s1`, the values for the ED50 in series [1] and in series [2] were 10 mg/kg and 23 mg/kg, respectively. The compound also displayed a TD50 at 1 h in series [3] of 72 mg/kg.
For the compound `Cl.NNc1nnc(-c2ccccc2-c2ccccc2)s1`, the ED50 amounted to 28 mg/kg in series [1] and 33 mg/kg in series [2]. In series [3], this compound registered a TD50 at 1 h of 627 mg/kg. Further, the “Decrease in blood pressure” value in series [4] turned out to be 18%.
`Clc1ccccc1-c1nnc(NNc2ccccc2)s1`: the ED50 was greater than 100 mg/kg in series [1] and greater than 200 mg/kg in series [2].
With `Cl.NN(Cc1ccccc1)c1nnc(-c2ccccc2-c2ccccc2)s1`, the ED50 in series [1] and in series [2] was greater than 200 mg/kg in each case.
